Test results as given in paper PMC3604185 (Biochemical pharmacology, 2013).
Where “and” joins values, the source holds several entries; their conditions need not be identical. Equal values may be shown once. Values belong to the molecule of their own block, whether it stands above or below them.

Key:
hA3AR [1] = target: T1, hA3AR (Homo sapiens, UniProt P0DMS8); test: FCM competitive binding in hA3AR-CHO whole cells with MRS5218; conditions: read-out: FCM binding at hA3AR, Ki, MRS5218 30 nM tracer, 60 min at 37 °C, 0.4 M sucrose
T1 sequence (P0DMS8 1-318): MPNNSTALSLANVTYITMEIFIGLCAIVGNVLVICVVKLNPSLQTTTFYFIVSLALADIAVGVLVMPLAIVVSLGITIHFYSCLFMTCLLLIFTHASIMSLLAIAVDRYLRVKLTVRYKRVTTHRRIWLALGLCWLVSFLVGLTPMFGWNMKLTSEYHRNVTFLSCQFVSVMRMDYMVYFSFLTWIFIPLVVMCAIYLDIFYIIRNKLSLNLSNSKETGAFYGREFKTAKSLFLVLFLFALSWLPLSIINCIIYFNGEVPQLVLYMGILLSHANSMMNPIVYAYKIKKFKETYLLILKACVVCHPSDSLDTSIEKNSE

mA3AR [2] = target: T2, mA3AR (Mus musculus, UniProt Q61618); test: FCM binding
T2 sequence (Q61618 1-319): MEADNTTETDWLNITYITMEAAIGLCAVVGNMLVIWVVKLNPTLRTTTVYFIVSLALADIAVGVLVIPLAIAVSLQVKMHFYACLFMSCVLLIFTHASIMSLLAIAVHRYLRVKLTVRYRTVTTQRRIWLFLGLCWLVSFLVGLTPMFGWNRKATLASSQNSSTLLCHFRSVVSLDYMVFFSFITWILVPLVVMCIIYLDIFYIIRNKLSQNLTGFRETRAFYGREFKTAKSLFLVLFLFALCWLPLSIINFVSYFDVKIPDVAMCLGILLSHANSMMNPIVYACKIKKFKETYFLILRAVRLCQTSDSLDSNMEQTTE
Method in brief: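 HEK293 cells stably expressing mouse A3AR, grown in DMEM with 10% FBS and 0.6 mg/ml G418. Cells were incubated with fluorescent agonist (5–1,000 nM) at 37 °C for varied times. […] Cells were washed in ice-cold PBS and detached with 0.2% EDTA. MFI was read in FL-4 (635 nm laser) and fitted by non-linear least squares.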

hA3AR [3] = target: T1, hA3AR; test: FCM of MRS5704 in AR-expressing HEK293 cells; type: binding
mA2AAR [4] = target: T3, mA2AAR (Mus musculus, UniProt Q60613); type: binding; conditions: read-out: Ki, A2AAR (mouse), n = 3-4
T3 sequence (Q60613 whole entry): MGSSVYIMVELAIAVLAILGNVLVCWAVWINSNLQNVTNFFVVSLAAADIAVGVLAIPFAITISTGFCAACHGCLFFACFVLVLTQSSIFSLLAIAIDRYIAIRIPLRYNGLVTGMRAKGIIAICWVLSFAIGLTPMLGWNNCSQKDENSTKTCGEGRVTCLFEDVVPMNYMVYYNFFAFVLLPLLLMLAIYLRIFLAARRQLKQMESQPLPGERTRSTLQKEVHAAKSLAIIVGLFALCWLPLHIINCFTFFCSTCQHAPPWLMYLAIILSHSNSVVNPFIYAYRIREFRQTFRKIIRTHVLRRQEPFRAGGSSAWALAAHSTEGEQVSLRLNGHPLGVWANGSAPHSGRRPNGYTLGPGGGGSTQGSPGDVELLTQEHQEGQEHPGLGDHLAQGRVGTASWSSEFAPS
Method in brief: (§1)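 Membranes from HEK293 cells stably expressing the mouse receptor were used in a competition assay following the human-receptor protocol. Test compound at increasing concentrations was incubated with radioligand and membranes in 50 mM Tris-HCl, pH 7.5, with 10 mM MgCl2, at 25 °C for 60 min. Bound and free were separated by GF/B filtration with ice-cold Tris washes. […] Ki was calculated from IC50 by nonlinear fitting.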

hA2AAR = hA2AAR (Homo sapiens, UniProt P29274); conditions: read-out: Ki, A2AAR, ref [21],[22]; cited from earlier work
Sequence of hA2AAR (P29274 whole entry): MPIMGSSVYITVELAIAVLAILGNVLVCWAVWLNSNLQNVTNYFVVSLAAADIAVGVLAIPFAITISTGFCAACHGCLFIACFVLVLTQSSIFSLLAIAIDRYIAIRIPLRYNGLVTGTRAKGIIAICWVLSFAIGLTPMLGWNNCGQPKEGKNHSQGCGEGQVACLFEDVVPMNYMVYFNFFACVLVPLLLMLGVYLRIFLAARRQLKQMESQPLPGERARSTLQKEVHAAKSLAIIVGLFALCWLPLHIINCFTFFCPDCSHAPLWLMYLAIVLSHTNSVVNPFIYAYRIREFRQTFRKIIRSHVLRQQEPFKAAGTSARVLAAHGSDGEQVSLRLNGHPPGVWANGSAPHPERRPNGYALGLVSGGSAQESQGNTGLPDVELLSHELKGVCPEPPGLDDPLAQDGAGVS

mA2AAR [5] = target: T3, mA2AAR; test: FCM binding in HEK293 cells expressing mA2AAR; conditions: 1 µM, 2 h
Method in brief: (§2)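 Stable HEK293 lines expressing the mouse receptor were grown in DMEM with 10% FBS, 2 mM L-glutamine, penicillin/streptomycin and 0.6 mg/ml G418, then plated for 24 h at 37 °C, 5% CO2. At about 80% confluency, the fluorescent agonist (range 5–1000 nM) was added in fresh medium at 37 °C. Cells were then washed in ice-cold PBS, detached with 0.2% EDTA, spun twice at 400 × g and resuspended in PBS. MFI was read by flow cytometry (635 nm laser, FL-4, log mode).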

mA2BAR = target: T4, mA2BAR (Mus musculus, UniProt Q60614); test: FCM binding in HEK293 cells expressing mA2BAR; conditions: 1 µM, 2 h
T4 sequence (Q60614 1-332): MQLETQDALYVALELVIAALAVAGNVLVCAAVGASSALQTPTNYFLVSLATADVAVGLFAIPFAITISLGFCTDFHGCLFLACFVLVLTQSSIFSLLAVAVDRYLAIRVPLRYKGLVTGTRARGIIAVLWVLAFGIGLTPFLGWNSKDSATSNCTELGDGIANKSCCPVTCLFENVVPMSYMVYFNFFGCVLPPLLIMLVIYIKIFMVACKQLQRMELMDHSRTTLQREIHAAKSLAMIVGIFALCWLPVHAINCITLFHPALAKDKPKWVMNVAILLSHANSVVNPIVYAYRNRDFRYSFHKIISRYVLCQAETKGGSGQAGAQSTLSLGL
Method in brief: as §2

mA1AR [6] = target: T5, mA1AR (Mus musculus, UniProt Q60612); test: FCM binding in HEK293 cells expressing mA1AR; conditions: 1 µM, 2 h
T5 sequence (Q60612 1-326): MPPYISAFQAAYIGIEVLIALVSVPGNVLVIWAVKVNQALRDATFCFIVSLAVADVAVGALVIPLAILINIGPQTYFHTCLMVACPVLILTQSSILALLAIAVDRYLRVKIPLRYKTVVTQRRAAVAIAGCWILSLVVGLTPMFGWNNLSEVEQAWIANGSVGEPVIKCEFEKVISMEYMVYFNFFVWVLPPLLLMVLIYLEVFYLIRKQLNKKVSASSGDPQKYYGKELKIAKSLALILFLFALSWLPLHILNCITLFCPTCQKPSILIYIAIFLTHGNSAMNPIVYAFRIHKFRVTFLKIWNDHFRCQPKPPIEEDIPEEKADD
Method in brief: as §2

hA1AR = target: T6, hA1AR (Homo sapiens, UniProt P30542); conditions: inhibition of radioligand binding at 10 µM, ref [19],[21],[22]; cited from earlier work
T6 sequence (P30542 1-326): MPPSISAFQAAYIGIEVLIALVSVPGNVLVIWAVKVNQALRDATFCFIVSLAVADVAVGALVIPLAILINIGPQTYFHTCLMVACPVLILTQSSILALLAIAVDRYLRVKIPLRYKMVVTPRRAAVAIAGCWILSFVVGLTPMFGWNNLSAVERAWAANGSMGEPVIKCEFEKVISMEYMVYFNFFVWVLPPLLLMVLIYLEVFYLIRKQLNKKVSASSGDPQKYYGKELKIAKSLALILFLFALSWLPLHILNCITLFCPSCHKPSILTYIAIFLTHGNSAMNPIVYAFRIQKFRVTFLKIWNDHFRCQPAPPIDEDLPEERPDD

mA3AR [7] = target: T2, mA3AR; type: binding; conditions: read-out: Ki, A3AR (mouse), n = 3-4
Method in brief: as §1

mA1AR [8] = target: T5, mA1AR; type: binding; conditions: read-out: Ki, A1AR (mouse), n = 3-4
Method in brief: as §1

Ki (hA3AR [1]): 88.4 ± 13.6 nM
Molecule: OC[C@H]1O[C@@H](n2cnc3c(NC4CCCC4)ncnc32)[C@H](O)[C@@H]1O [CPA]

Molecule: CNC(=O)[C@@]12C[C@@H]1[C@@H](n1cnc3c(NCc4cccc(Cl)c4)nc(C#Cc4ccc5ccc6cccc7ccc4c5c67)nc31)[C@H](O)[C@@H]2O [Compound 2, (1S,2R,3S,4R,5S)-4-(6-(3-chlorobenzylamino)-2-(pyren-1-ylethynyl)-9H-purin-9-yl)-2,3-dihydroxy-N-methylbicyclo[3.1.0]hexane-1-carboxamide]
specific fluorescent binding by FCM, mA3AR (mA3AR [2]; AR-expressing HEK293 cells): failed to show specific fluorescent binding
specific fluorescent binding by FCM, hA3AR (hA3AR [3]): failed to show specific fluorescent binding

t1/2 of dissociation (mA3AR [2]; 5 nM for 2 h, then NECA (100 µM)): 39.4 ± 4.2 min
t1/2 of association (mA3AR [2]; 5 nM, listed as MRS5218): 38 min and 37.8 ± 2.9 min
Kd (mA3AR [2]; read-out: Kd app, saturation, whole cells, 2 h, absence of sucrose): 7.52 ± 0.49 nM
Bmax (mA3AR [2]; saturation, whole cells, 2 h, absence of sucrose): 99,420±18,110 MESF/cell
Ki (mA2AAR [4]): 717 ± 19 nM
specific binding to mA2AAR-HEK293 cells (mA2AAR [5]): not observed
specific binding to mA2BAR-HEK293 cells (mA2BAR): became detectable
specific binding to mA1AR-HEK293 cells (mA1AR [6]): not observed
Ki (mA3AR [7]): 261 ± 29 nM
Ki (mA1AR [8]): 143 nM
Molecule: (1′S,2′R,3′S,4′S,5′S)-4′-[6-(3-chlorobenzylamino)-2-(N-cyanine(β-aminoethylaminocarbonyl)-1-butynyl)-9-yl]-2′,3′-dihydroxybicyclo[3.1.0]hexane-1′-carboxylic acid N-methylamide [Compound 1]
specific labeling of mA3AR-HEK293 cells (mA3AR [2]; 50-300 nM, 2 h, nonspecific with 100 µM NECA): specifically labeled mA3AR-HEK293 cells versus cells expressing other AR subtypes
Ki (hA2AAR): 4730 nM
% inhibition, A1AR (hA1AR): h: 36%
